# Data reported in PubChem BioAssay AID488775 (The Scripps Research Institute Molecular Screening Center, 2010).
# The source made the active and inactive calls.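 Rule for the calls: active = inhibition of the reporter signal above 10%; inactive = the rest.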
# Tested on: GAL4DBD-VP16 transactivation domain fusion (Human herpesvirus 1 VP16)
# Test: GAL4-VP16 transactivation inhibitors, confirmation, counter-screen for LRH1 inverse agonist project, cell-based, luminescence, HEK293T, powder samples (AID 488775)
# Settings: HEK293T GAL4-VP16 UAS-luciferase reporter, 18-24 h; at 5 µM; active compounds read high
# Summary of the method: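 assay system = HEK293T cells with GAL4–VP16 fusion and UAS-luciferase reporter | compound = one dose, 5 µM nominal | signal = luminescence from luciferase | read-out = percent inhibition from averaged fold change relative to DMSO vehicle wells | control set = DMSO vehicle-treated cells as reference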
row,SMILES,inhibition
1,CCOC(=O)N1CCN(c2cc(=O)n(C3CCCCC3)c(=O)[nH]2)CC1,-6% (inactive)
2,O=c1cc(N2CCN(c3ccccn3)CC2)[nH]c(=O)n1C1CCCCC1,-8% (inactive)
3,CCN1CCN(c2cc(=O)n(C3CCCCC3)c(=O)[nH]2)CC1,0% (inactive)
4,O=c1cc(N2CCN(Cc3ccc4c(c3)OCO4)CC2)[nH]c(=O)n1C1CCCCC1,-5% (inactive)
5,O=c1cc(N2CCN(C3CCCCC3)CC2)[nH]c(=O)n1C1CCCCC1,0% (inactive)
6,O=c1cc(N2CCN(C(c3ccccc3)c3ccccc3)CC2)[nH]c(=O)n1C1CCCCC1,11% (inactive)
7,COC(=O)C1CCN(c2cc(=O)n(C3CCCCC3)c(=O)[nH]2)CC1,-12% (inactive)
8,O=C(c1ccccc1)N1CCN(c2cc(=O)n(C3CCCCC3)c(=O)[nH]2)CC1,8% (inactive)
9,CC1CCN(c2cc(=O)n(Cc3ccc(F)cc3)c(=O)[nH]2)CC1,-7% (inactive)
10,O=c1cc(N2CCN(c3cccc(Cl)c3Cl)CC2)[nH]c(=O)n1C1CCCCC1,-5% (inactive)
11,Cc1ccc(C)n1CCN1CCN(c2cc(=O)n(C3CCCCC3)c(=O)[nH]2)CC1,17%
12,O=c1cc(N2CCN(c3ncccc3Cl)CC2)[nH]c(=O)n1C1CCCCC1,16%
13,O=c1cc(N2CCN(CCN3CCOCC3)CC2)[nH]c(=O)n1C1CCCCC1,26%
14,O=c1cc(N2CCN(c3nccc4occc34)CC2)[nH]c(=O)n1C1CCCCC1,-4% (inactive)
15,Cc1cc(C)cc(N2CCN(c3cc(=O)n(C4CCCCC4)c(=O)[nH]3)CC2)c1,-6% (inactive)
16,CC1CCN(c2cc(=O)n(C3CCCCC3)c(=O)[nH]2)CC1,6% (inactive)
17,O=c1cc(N2CCN(c3ccccc3Cl)CC2)[nH]c(=O)n1C1CCCCC1,1% (inactive)
18,O=c1cc(N2CCOCC2)[nH]c(=O)n1C1CCCCC1,9% (inactive)
19,O=c1cc(N2CCCCC2)[nH]c(=O)n1C1CCCCC1,0% (inactive)
20,O=c1cc(N2CCN(c3cc(Cl)cc(Cl)c3)CC2)[nH]c(=O)n1C1CCCCC1,1% (inactive)
21,O=c1cc(N2CCN(c3nc(-c4ccccc4)ns3)CC2)[nH]c(=O)n1C1CCCCC1,-27% (inactive)
22,O=C(c1ccco1)N1CCN(c2cc(=O)n(C3CCCCC3)c(=O)[nH]2)CC1,17%
23,C=CCN1CCN(c2cc(=O)n(C3CCCCC3)c(=O)[nH]2)CC1,-48% (inactive)
24,O=c1cc(N2CCC(Cc3ccccc3)CC2)[nH]c(=O)n1C1CCCCC1,26%
25,O=c1cc(N2CCN(c3ccnc4cc(Cl)ccc34)CC2)[nH]c(=O)n1C1CCCCC1,7% (inactive)
26,O=c1cc(N2CCCC2)[nH]c(=O)n1C1CCCCC1,-6% (inactive)
27,O=c1cc(N2CCN(Cc3ccc(Cl)cc3)CC2)[nH]c(=O)n1C1CCCCC1,-4% (inactive)
28,O=c1cc(N2CCc3ccccc32)[nH]c(=O)n1C1CCCCC1,-11% (inactive)

# Now from value to compound:
row,inhibition,SMILES
1,2% (inactive),N#CCn1c(N2CCN(c3cccc(C(F)(F)F)c3)CC2)cc(=O)n(C2CCCCC2)c1=O
2,20%,C=CCn1c(N2CCN(c3cccc(C(F)(F)F)c3)CC2)cc(=O)n(C2CCCCC2)c1=O
3,3% (inactive),O=c1cc(N2CCN(c3cccc(Cl)c3)CC2)[nH]c(=O)[nH]1
4,14%,O=c1cc(N2CCN(c3ccccc3C(F)(F)F)CC2)[nH]c(=O)n1C1CCCCC1
5,-1% (inactive),Cn1c(=O)cc(N2CCN(c3cccc(Cl)c3)CC2)[nH]c1=O
6,0% (inactive),Cc1ccc(Cl)cc1N1CCN(c2cc(=O)n(C3CCCCC3)c(=O)[nH]2)CC1
7,1% (inactive),COc1ccc(N2CCN(c3cc(=O)n(C4CCCCC4)c(=O)[nH]3)CC2)cc1
8,-7% (inactive),CCn1c(=O)cc(N2CCN(c3ccc(F)cc3)CC2)[nH]c1=O
9,8% (inactive),CC(C)Cn1c(=O)cc(N2CCN(c3cccc(C(F)(F)F)c3)CC2)[nH]c1=O
10,-7% (inactive),CCn1c(=O)cc(N2CCN(c3ccccc3)CC2)[nH]c1=O
11,-3% (inactive),O=c1cc(N2CCN(c3cccc(C(F)(F)F)c3)CC2)[nH]c(=O)n1-c1ccccc1
12,-1% (inactive),O=c1cc(N2CCN(c3cccc(C(F)(F)F)c3)CC2)n(Cc2ccccc2)c(=O)n1C1CCCCC1
13,-5% (inactive),O=c1cc(N2CCN(c3ccc(C(F)(F)F)cc3)CC2)[nH]c(=O)n1C1CCCCC1
14,-13% (inactive),Cn1c(=O)cc(N2CCN(c3ccc(F)cc3)CC2)[nH]c1=O
15,5% (inactive),CCn1c(=O)cc(N2CCN(c3cccc(Cl)c3)CC2)[nH]c1=O
16,13%,O=c1cc(N2CCN(c3ncccc3C(F)(F)F)CC2)[nH]c(=O)n1C1CCCCC1

row,inhibition,SMILES
1,-5% (inactive),O=c1cc(N2CCN(c3ccccc3)CC2)[nH]c(=O)n1Cc1ccc(F)cc1
2,1% (inactive),CCn1c(=O)cc(N2CCN(c3cccc(C(F)(F)F)c3)CC2)[nH]c1=O
3,-10% (inactive),CCn1c(=O)cc(N2CCN(Cc3ccccc3)CC2)[nH]c1=O
4,-7% (inactive),O=c1cc(N2CCN(c3cccc(Cl)n3)CC2)[nH]c(=O)n1C1CCCCC1
5,-16% (inactive),O=c1cc(N2CCN(c3ccccc3)CC2)[nH]c(=O)n1C1CCCCC1
6,-9% (inactive),O=c1cc(N2CCN(c3ccc(F)cc3)CC2)[nH]c(=O)n1C1CCCCC1
7,26%,O=c1cc(N2CCN(c3ccc(F)cc3F)CC2)[nH]c(=O)n1C1CCCCC1
8,6% (inactive),O=c1cc(N2CCN(c3cccc(C(F)(F)F)c3)CC2)[nH]c(=O)n1Cc1ccccc1
9,-6% (inactive),O=c1cc(N2CCN(c3cccc(C(F)(F)F)c3)CC2)[nH]c(=O)n1C1CCCCC1
10,3% (inactive),O=c1cc(N2CCN(c3cccc(C(F)(F)F)n3)CC2)[nH]c(=O)n1C1CCCCC1
11,1% (inactive),O=c1cc(N2CCN(c3cccc(Cl)c3)CC2)[nH]c(=O)n1C1CCCCC1
12,1% (inactive),C=CCn1c(=O)cc(N2CCN(c3cccc(C(F)(F)F)c3)CC2)[nH]c1=O
13,-12% (inactive),O=c1cc(N2CCN(c3cc(C(F)(F)F)ccn3)CC2)[nH]c(=O)n1C1CCCCC1
14,0% (inactive),CCn1c(=O)cc(N2CCN(C(=O)c3ccco3)CC2)[nH]c1=O
15,-4% (inactive),O=c1cc(N2CCN(c3cccc(Br)c3)CC2)[nH]c(=O)n1C1CCCCC1
